Compound activity: PubChem, The Scripps Research Institute Molecular Screening Center
TAAR1 antagonist: human TAAR1 antagonists, primary screen, Fluo-8 calcium fluorescence, CHO RD-HGA16 cells; Trace amine-associated receptor 1 (Homo sapiens), Q96RJ0; antagonist; inhibition, % at 3 µM; 360,000 compounds, 1.5% hits;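 active means inhibition above a per-plate cutoff, the mean inhibition of test compounds on that plate plus 3 SD, cut at about 49% in these data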;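 further: 0% = DMSO plus EC80 beta-PEA response and 100% = DMSO alone without agonist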
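Test system: RD-HGA16 CHO cells with stable hTAAR1 and Gα16 / Probe or stimulus: EC80 β-phenethylamine stimulus / Times: seeding 17-24 h prior, 75-min 37 °C, 30-min RT dye loading / Detection: Fluo-8 calcium-sensitive fluorescence / Read-out basis: % inhibition scaled between DMSO and EC80 PEA controls / Repeats: singlicate, one well per test compound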
GPR7 antag: GPR7 receptor antagonists, primary screen, cell-based, fluorescence, single concentration | Neuropeptides B/W receptor type 1 (Homo sapiens), P48145 | GPR7-expressing cells, fluorescence antagonist assay | inhibition, % at 4.4 µM | 290,000 compounds, 1.1% hits | AID 1861, 2009; in the data active means inhibition above about 16%, passing the limit was not always enough;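 further: cells stimulated with the agonist NPW; 0% = agonist with vehicle and 100% = vehicle without agonist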
Target sequence (P48145 whole entry, looked up): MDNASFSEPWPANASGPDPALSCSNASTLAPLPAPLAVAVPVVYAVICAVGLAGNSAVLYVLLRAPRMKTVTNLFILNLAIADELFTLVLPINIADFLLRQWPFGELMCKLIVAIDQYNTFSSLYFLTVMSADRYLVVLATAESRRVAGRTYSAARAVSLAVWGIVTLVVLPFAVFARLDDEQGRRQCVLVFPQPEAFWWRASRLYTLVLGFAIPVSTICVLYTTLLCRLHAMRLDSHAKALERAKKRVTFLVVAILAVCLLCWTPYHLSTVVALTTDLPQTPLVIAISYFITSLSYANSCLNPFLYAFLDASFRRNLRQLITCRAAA
TAAR1 agonist: human TAAR1 agonists, primary screen, Fluo-8 calcium fluorescence, CHO RD-HGA16 cells. 360,000 compounds, 0.99% hits. vehicle wells 0%, saturating PEA agonist 100%. AID 624467, 2012. activation, % at 3 µM. Trace amine-associated receptor 1 (Homo sapiens), Q96RJ0;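 active means activation above the mean activation of all test compounds in the run plus 3 SD, cut at about 38% in these data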
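Assay system – CHO-derived RD-HGA16 cells with stable Gα16 and human TAAR1 · Compound dosing – one-point dosing at 3 µM (nominal) · Incubation – 17-24 h seeding, 75 min 37 °C dye, 30 min RT · Measured by – kinetic Fluo-8 calcium fluorescence · Control set – DMSO vehicle as 0%, PEA at EC100 as 100% · Repeats – single well for each compound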
OX1R antag-1: OX1R (HCRTR1) antagonists, primary screen, fluorescence, CHO/OX1R cells, Fluo-8 calcium, orexin A | inhibition, % at 5 µM | Orexin/Hypocretin receptor type 1 (Homo sapiens), O43613 | Fluo-8 calcium fluorescence | 330,000 compounds, 0.43% hits;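 active means inhibition above its plate's threshold, mean inhibition of all tested compounds on the plate plus 3 SD, cut at about 37% in these data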;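 further: 0% = orexin A challenge wells and 100% = SB-334867-A antagonist wells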
Target sequence (O43613 whole entry, looked up): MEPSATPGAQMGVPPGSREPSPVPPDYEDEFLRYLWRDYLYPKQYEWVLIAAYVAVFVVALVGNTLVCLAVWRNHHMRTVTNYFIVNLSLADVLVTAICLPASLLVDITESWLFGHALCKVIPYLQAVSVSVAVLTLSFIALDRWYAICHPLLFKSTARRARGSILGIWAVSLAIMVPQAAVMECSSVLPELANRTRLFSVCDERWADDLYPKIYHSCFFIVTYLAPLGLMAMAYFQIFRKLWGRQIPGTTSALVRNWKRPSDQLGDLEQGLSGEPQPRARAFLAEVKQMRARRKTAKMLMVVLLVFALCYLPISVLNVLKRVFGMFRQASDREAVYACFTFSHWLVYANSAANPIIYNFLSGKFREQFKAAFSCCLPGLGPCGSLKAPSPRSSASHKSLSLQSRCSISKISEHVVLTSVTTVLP
CHO parental Ca: ATP-evoked calcium signal inhibitors, parental CHO, primary screen, counter-screen for OX1R antagonist project, cell-based, fluorescence, Fluo-8 calcium dye. parental CHO-K1, ATP-induced calcium, Fluo-8 fluorescence. inhibition, % at 5.6 µM. 330,000 compounds, 0.63% hits;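 active means inhibition above that plate's mean sample inhibition plus 3 SD, cut at about 26% in these data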;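 further: 0% = ATP-challenged DMSO wells and 100% = DMSO wells without ATP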
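Assay system: untransfected parental CHO cell line. Also added: ATP agonist challenge. Dosing: one dose, 5.6 µM nominal. Measured by: Fluo-8 fluorescence. Read-out: % inhibition. Benchmarks: ATP wells versus no-ATP DMSO wells. Repeats: no replicates.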
OX1R antag-2: antagonists of human orexin 1 receptor (OX1R); Orexin/Hypocretin receptor type 1 (Homo sapiens), O43613; OX1R-expressing cells, FRET antagonist read-out; inhibition, % at 6.6 µM; 330,000 compounds, 1.8% hits; AID 485270, 2010; in the data active means inhibition mostly above about 38%, no sharp cut-off; inactive means mostly below about 40%;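 further: 0% = agonist challenge alone and 100% = reference antagonist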
TAAR1 nonsel count: nonselective antagonists in TAAR1 counter-screen cells, counter-screen for hTAAR1 antagonist project, cell-based, fluorescence, calcium; shares compounds with TAAR1 antagonist; counterscreen cell line, antagonist mode; inhibition, % at 3 µM; 2,400 compounds, 77% hits; in the data active means inhibition above about 22%;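 further: CHO-Ga16 host cells stimulated with ATP at an EC80 level; 0% = agonist EC80 plus vehicle and 100% = vehicle without agonist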
TAAR1 antag conf: human TAAR1 antagonists, retest of hits, confirmation, cell-based, fluorescence; TAAR1-expressing cells, fluorescence antagonist read-out; inhibition, % at 3 µM; shares compounds with TAAR1 antagonist; 2,400 compounds, 40% hits; in the data active means inhibition above about 49%;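 further: CHO-Ga16 host cells challenged with agonist PEA near its EC80; 0% = agonist at EC80 plus vehicle and 100% = vehicle with no agonist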
Ga16 nonsel ag: calcium activation in Ga16-expressing cells, counter-screen for TAAR1 antagonist project, cell-based, fluorescence | 2,400 compounds, 18% hits | activation, % at 3 µM | AID 651953, 2012 | shares compounds with TAAR1 antagonist | agonist counterscreen; in the data active means activation above about 12%;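 further: 0% = vehicle wells and 100% = saturating stimulus response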
TAAR1 ag count: TAAR1 activation by candidate antagonists – cell-based, fluorescence, counter-screen for TAAR1 antagonist project; 2,400 compounds, 2% hits; shares compounds with TAAR1 antagonist; activation, % at 3 µM; hTAAR1 cell line, agonist mode; in the data active means activation above about 37%;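 further: CHO cells stably expressing TAAR1 with calcium dye readout; 0% = DMSO vehicle and 100% = full agonist response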
The depositor's hits bear a star; . = not tested or not shown. Compounds with a hit are over-represented: about 4.5% of the library has one in this group of screens.

SMILES	TAAR1 antagonist	GPR7 antag	TAAR1 agonist	OX1R antag-1	CHO parental Ca	OX1R antag-2	TAAR1 nonsel count	TAAR1 antag conf	Ga16 nonsel ag	TAAR1 ag count
O=C(CCC1CCCCC1)Nc1ccc(C(=O)c2ccncc2)cc1	66*	2	7	-4	-4	39	36*	56*	11	11
CC1CCCCC1NC(=O)c1ccc(-n2cncn2)cc1 (stereo not drawn)	93*	.	-3	3	-10	8	13	5	8	5
Cn1cccc1/C=C(\C#N)c1ccccc1	-1	-10	2	-10	-8	5	.	.	.	.
COC(=O)C1=C(C)N(Cc2ccc(F)cc2)C(=S)NC1c1cccc(OC)c1 (stereo not drawn)	57*	.	-1	.	.	.	24*	41	2	3
O=C(NCc1nc2ccccc2[nH]1)c1ccc(Cl)c(S(=O)(=O)N2CCCC2)c1	16	-11	6	-27	-35	10	.	.	.	.
CCC1(CC)NC(=O)N(CC(=O)OCC(=O)Nc2ccccc2[N+](=O)[O-])C1=O	68*	-8	19	-12	-9	38	23*	52*	12*	10
O=C(NCc1ccccc1)C(c1ccccc1)N(Cc1ccc2c(c1)OCO2)C(=O)Cc1cccs1 (stereo not drawn)	80*	-12	10	6	-19	48	40*	59*	12*	8
O=C(Nc1cccc(S(=O)(=O)N2CCCCCC2)c1)c1cc(=O)c2ccccc2o1	79*	-8	13	-10	3	39	42*	57*	15*	13
CCN(CCn1cccn1)C(=O)C1CCC(=O)N(CC2CCCCC2)C1 (stereo not drawn)	-13	-1	1	7	-4	4	.	.	.	.
CC1CC(C)CN(C(=O)/C=C/c2ccc([N+](=O)[O-])s2)C1 (stereo not drawn)	20	-10	-1	.	.	.	.	.	.	.
COc1ccc(-c2cccc3[nH]c4c(c23)CCN2C(=O)[C@H]3[C@H](C)ON(C)[C@H]3C[C@@H]42)cc1	50*	.	9	.	.	.	22*	33	8	8
COc1cc(NC(=O)c2ccccc2OCc2ccccc2)cc(OC)c1OC	61*	3	7	-14	-14	45*	20	47	8	9
N#C/C(=C\c1cc2ccccc2nc1N1CCOCC1)C(=O)Nc1ccc(N2CCOCC2)cc1	59*	-13	13	-27	-6	22	30*	46	9	6
C=CC[C@@H](CC(=O)N[C@H](CO)Cc1ccccc1)C(=O)NC[C@H](OC(=O)[C@@H](CC=C)Cc1ccc(F)cc1)c1ccccc1	69*	.	19	21	-21	28	30*	56*	8	7
O=C(C(Sc1ccccc1)c1ccccc1)N1CCN(c2ccccc2F)CC1 (stereo not drawn)	50*	14	6	-15	-17	28	17	36	7	8
O=C(NCCN1CCN(Cc2ccc([N+](=O)[O-])cc2)CC1)C(=O)Nc1ccccc1	-27	7	0	-6	7	13	.	.	.	.
O=C(CSc1ccc(-c2ccc3c(c2)OCO3)nn1)Nc1nccs1	10	5	2	-19	-9	28	.	.	.	.
COc1ccc(/C=N/Nc2nc(-c3cccnc3)nc3ccccc23)cc1OC	72*	-6	19	-22	-16	24	29*	51*	10	8
C[C@@H]1ON(C)[C@H]2C[C@H]3c4[nH]c5c(-c6ccccc6F)cccc5c4CCN3C(=O)[C@@H]12	20	.	4	.	.	.	.	.	.	.
Cc1c(NC(=O)c2cc(-c3ccc(F)cc3)nc3ccccc23)c(=O)n(-c2ccccc2)n1C	61*	.	15	-26	-19	6	25*	46	8	10
Cc1cc(-c2ccc(S(=O)(=O)N(C)Cc3ccccc3)cc2)on1	65*	1	9	0	38*	29	26*	51*	10	17
CCOC(=O)[C@]12CCCC=C1N(Cc1ccccc1)C(=O)[C@H](CC(=O)NCC13CC4CC(CC(C4)C1)C3)C2	-31	.	2	.	.	.	.	.	.	.
O=C(c1ccc(N2CCN(C(=O)c3cccc(F)c3)CC2)cc1)c1cccc(F)c1	53*	-2	4	-9	-4	4	24*	34	9	11
O=C1C(Nc2ccccc2)=C(N2CCCCC2)C(=O)c2ccccc21	10	-9	7	-2	-20	59	.	.	.	.
CCOC(=O)C1=C(COC(=O)c2cc(S(=O)(=O)N3CCOCC3)ccc2F)NC(=O)NC1C (stereo not drawn)	21	.	0	.	.	.	.	.	.	.
SMILES	TAAR1 antagonist	GPR7 antag	TAAR1 agonist	OX1R antag-1	CHO parental Ca	OX1R antag-2	TAAR1 nonsel count	TAAR1 antag conf	Ga16 nonsel ag	TAAR1 ag count
CN(Cc1ccccc1)c1nc2c(c(=O)n(C)c(=O)n2C)n1CCCc1ccccc1	49*	0	9	-19	-9	6	27*	52*	17*	40*
COc1cccc(/C=N/NC(=O)C(=O)NCc2ccco2)c1OC	-12	-5	0	-18	-20	14	.	.	.	.
CCC(C)N=Cc1c(Nc2ccccc2)nc2c(C)cccn2c1=O (stereo not drawn)	-31	-7	2	-4	4	13	.	.	.	.
CC(C)C[C@H](NC(=O)c1nc[nH]c1C(=O)NC(c1ccccc1)c1ccccc1)C(=O)OC(C)(C)C	56*	-27	8	-6	-22	-7	19	31	0	2
O=C(CN1c2cccc3cccc(c23)S1(=O)=O)Nc1ccc(F)c(F)c1F	104*	.	2	-31	-15	1	9	12	4	5
Cc1csc(=O)n1CC(=O)OCC(=O)Nc1cc(Cl)ccc1[N+](=O)[O-]	-14	-12	2	-15	-15	47	.	.	.	.
